Like-named read-outs stand apart in the source and are kept apart here.

Data set [1] concerns various cancer cell lines. Conditions: literature values for various cancer cell lines; ref Chauffert & Dimanche-Boitrel 1998; Lee et al. 2008; Meli et al. 2012; cited from earlier work.
The test system of data set [2] is ReNcell CX neural progenitor cell line. Conditions: cited from earlier work.
Data set [3] has as its system ReNcell VM cells. In kind it is cell-based, human.
In data set [4] the test system is ReNcell VM differentiated progeny (astrocytic phenotype). The data set is classed as cell-based, human.
The subject of data set [5] is Hep3B. Conditions: when P450 metabolism was absent; ref Lee et al. 2008; cited from earlier work.
In data set [6] the test system is ReNcell VM cells. In words: Cytotoxicity in 2D ReNcell VM cultures, 96-well plate format. The following applies: Homo sapiens. The data set is classed as cell-based. The procedure, abridged: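 Human neural stem cells seeded at 5,000 cells/well and left to attach for at least 5 h. Doses made by 4-fold serial dilution from the highest dose, each holding 0.5% DMSO vehicle. Viability read by MTT: 2.5 mg/ml MTT solution added, 3 h under culture conditions, supernatant removed, formazan dissolved in DMSO, absorbance at 590 nm with 690 nm reference.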

By IC50 is commonly meant the point on the concentration scale where inhibition reaches its midpoint. With `O=c1[nH]cc(F)c(=O)[nH]1` [5-Fluorouracil, 5-fluorouracil], the IC50 in data set [1] is 1 to 85 µM. The “effect on proliferation and viability” value in data set [2] (non-differentiated, 2D well plate, after 24 h of incubation with the drug, ref Breier et al. 2008a) is listed as “inhibited proliferation without affecting viability”.

`CC(=O)Nc1ccc(O)cc1` [Acetaminophen, acetaminophen]: the IC50 in data set [3] (Homo sapiens, ReNcell VM) turned out to be 2400 µM; in data set [6], 1760 µM. The “viability of the cells below the hepatotoxic range of concentrations” value in data set [3] (hNSC line, concentrations below ~0.2 – 1 mM) is on record as “remains unaffected”; in data set [4] (differentiated progeny, concentrations below ~0.2 – 1 mM), “remains unaffected”. Also, in data set [5], the toxicity entry is on record as “non-toxic”.

For the compound `[Cl][Cd][Cl]` [CdCl, cadmium chloride hydrate], the half-inhibitory concentration (IC50) in data set [3] (Non-differentiated, 3D alginate microarray, 24 h exposure + 48 h in medium) was found to be 7.36 µM.

Regarding `C[C@@H]1C[C@H]2[C@@H]3CCC4=CC(=O)C=C[C@]4(C)[C@@]3(F)[C@@H](O)C[C@]2(C)[C@@]1(O)C(=O)CO` [Dexamethasone, dexamethasone], the IC50 in data set [3] (Homo sapiens, ReNcell VM) came to 2000 µM; in data set [4] (Homo sapiens, ReNcell VM), 60 µM; in data set [6], 215 µM. Besides, in data set [2] (concentrations of up to 100 μM, ref Breier et al. 2008b), the effect on viability result was “negligible effect on viability”.

The record behind these values is article PMC4090259 (Stem cell research, 2014).
